Reference: ChEMBL document CHEMBL4017537, “Discovery of a Potent and Specific M. tuberculosis Leucyl-tRNA Synthetase Inhibitor: (S)-3-(Aminomethyl)-4-chloro-7-(2-hydroxyethoxy)benzo[c][1,2]oxaborol-1(3H)-ol (GSK656)” (J Med Chem, 2017)

Tests used:
[1] = tested on: Mycobacterium tuberculosis; assay: Antimicrobial activity against Mycobacterium tuberculosis H37Rv infected in C57BL/6J mouse assessed as bacterial load in lungs at 100 mg/kg qd administered for 8 consecutive weeks starting from 6 weeks post infection measured 24 hrs post last dose (reference value: 6.4 +/- 0.3 log10CFU); assay type: functional
In short: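 C57BL/6J mice infected intratracheally with ~10² CFU M. tuberculosis H37Rv. Dosed QD, 7 days/week, for 8 weeks starting 6 weeks post-infection; killed ≥24 h after last dose. Lung homogenates plated on 7H11/10% OADC for 21 days at 37 °C. n = 3 per dose group, 7 for controls; mean (SD); ANOVA with Dunnett's test versus 14-week untreated.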

[2] = tested on: cytoplasmic LeuRS; assay: Selectivity index, ratio of EC50 for inhibition of cytoplasmic LeuRS in HepG2 cells assessed as reduction in protein synthesis to MIC for Mycobacterium tuberculosis H37Rv; assay type: toxicity, cell-based; details: human, read-out: Selectivity Index
In short: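 Ratio of HepG2 protein-synthesis EC50 to MIC against M. tuberculosis H37Rv.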

[3] = target: T1, Leucine--tRNA ligase (Mycobacterium tuberculosis (strain ATCC 25618 / H37Rv), UniProt P9WFV1); assay: Inhibition of Mycobacterium tuberculosis H37Rv N-terminal 6His-tagged LeuRS expressed in Escherichia coli BL21(DE3) assessed as L-[14C]leucine incorporation in to Escherichia coli tRNA after 20 mins by liquid scintillation counting analysis
T1 sequence (P9WFV1 whole entry): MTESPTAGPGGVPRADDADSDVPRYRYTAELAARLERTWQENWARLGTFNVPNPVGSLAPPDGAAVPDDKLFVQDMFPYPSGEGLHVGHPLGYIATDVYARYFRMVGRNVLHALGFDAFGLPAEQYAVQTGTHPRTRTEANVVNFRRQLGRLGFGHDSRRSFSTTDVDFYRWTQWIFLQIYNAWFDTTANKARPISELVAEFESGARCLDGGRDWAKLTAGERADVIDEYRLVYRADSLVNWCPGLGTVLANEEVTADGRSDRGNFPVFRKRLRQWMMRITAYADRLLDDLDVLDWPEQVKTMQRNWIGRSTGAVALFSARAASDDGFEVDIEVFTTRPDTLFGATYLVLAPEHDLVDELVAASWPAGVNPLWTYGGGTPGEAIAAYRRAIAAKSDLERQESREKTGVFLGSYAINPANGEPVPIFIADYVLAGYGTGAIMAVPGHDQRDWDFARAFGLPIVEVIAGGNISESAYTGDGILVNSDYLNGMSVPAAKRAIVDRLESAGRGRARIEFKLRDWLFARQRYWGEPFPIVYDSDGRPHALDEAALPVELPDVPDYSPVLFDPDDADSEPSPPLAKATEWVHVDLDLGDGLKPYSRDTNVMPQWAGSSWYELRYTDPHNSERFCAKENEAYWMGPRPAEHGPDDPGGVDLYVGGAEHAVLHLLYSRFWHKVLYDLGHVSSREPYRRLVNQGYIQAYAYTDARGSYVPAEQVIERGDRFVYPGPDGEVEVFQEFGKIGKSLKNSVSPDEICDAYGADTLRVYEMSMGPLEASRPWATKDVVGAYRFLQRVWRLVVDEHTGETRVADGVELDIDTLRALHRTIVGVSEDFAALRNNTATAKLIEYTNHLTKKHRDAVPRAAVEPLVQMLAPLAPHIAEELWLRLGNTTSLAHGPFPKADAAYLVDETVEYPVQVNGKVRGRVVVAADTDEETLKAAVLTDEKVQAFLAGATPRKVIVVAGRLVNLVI
In short: (§1)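 N-terminal His6-tagged LeuRS expressed in E. coli BL21(DE3), codon-optimized. 50 mM HEPES-KOH pH 8.0, 30 mM MgCl2, 30 mM KCl, 13 μM L-[14C]leucine, 15 μM tRNA (E. coli total; brewer's yeast for human cytoplasmic enzyme), 0.02% BSA, 1 mM DTT, 30 °C. Inhibitor preincubated 20 min, started with 4 mM ATP, TCA-quenched after 7 min, filtered, scintillation counted; four-parameter logistic IC50.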

[4] = Volume of distribution at steady state in CD-1 mouse at 5 mg/kg, iv after 24 hrs by LC-MS/MS analysis; assay type: ADME, organism-based; details: in vivo, read-out: Vdss
[5] = tested on: HepG2; assay: Cytotoxicity against human HepG2 cells assessed as reduction in cell viability after 48 hrs by CellTiter-Glo assay; assay type: cell-based; details: HepG2, 48 h
In short: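 HepG2 cells seeded at 10 000/well in EMEM with 5% FCS and 2 mM glutamine. After 24 h, ten 1:2 serial compound dilutions (0.5% DMSO final) added in duplicate for 48 h. Read-out by CellTiter-Glo luminescence per table footnote; the method text also describes resazurin fluorescence (ex 515/em 590 nm). Sigmoidal variable-slope fit.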

[6] = AUC (0 to infinity) in CD-1 mouse at 5 mg/kg, iv after 24 hrs by LC-MS/MS analysis; assay type: ADME, organism-based; design: dose 5 mg/kg, route intravenous, time infinity; details: in vivo
[7] = Oral bioavailability in CD-1 mouse at 5 mg/kg administered via gavage after 24 hrs by LC-MS/MS analysis; assay type: ADME, organism-based; details: in vivo
[8] = target: T2, Leucine--tRNA ligase, mitochondrial (Homo sapiens, UniProt Q15031); assay: Inhibition of human N-terminal 6His-tagged mitochondrial LeuRS expressed in Escherichia coli BL21(DE3) assessed as L-[14C]leucine incorporation in to Escherichia coli tRNA after 20 mins by liquid scintillation counting analysis; in short: as §1
T2 sequence (Q15031 whole entry): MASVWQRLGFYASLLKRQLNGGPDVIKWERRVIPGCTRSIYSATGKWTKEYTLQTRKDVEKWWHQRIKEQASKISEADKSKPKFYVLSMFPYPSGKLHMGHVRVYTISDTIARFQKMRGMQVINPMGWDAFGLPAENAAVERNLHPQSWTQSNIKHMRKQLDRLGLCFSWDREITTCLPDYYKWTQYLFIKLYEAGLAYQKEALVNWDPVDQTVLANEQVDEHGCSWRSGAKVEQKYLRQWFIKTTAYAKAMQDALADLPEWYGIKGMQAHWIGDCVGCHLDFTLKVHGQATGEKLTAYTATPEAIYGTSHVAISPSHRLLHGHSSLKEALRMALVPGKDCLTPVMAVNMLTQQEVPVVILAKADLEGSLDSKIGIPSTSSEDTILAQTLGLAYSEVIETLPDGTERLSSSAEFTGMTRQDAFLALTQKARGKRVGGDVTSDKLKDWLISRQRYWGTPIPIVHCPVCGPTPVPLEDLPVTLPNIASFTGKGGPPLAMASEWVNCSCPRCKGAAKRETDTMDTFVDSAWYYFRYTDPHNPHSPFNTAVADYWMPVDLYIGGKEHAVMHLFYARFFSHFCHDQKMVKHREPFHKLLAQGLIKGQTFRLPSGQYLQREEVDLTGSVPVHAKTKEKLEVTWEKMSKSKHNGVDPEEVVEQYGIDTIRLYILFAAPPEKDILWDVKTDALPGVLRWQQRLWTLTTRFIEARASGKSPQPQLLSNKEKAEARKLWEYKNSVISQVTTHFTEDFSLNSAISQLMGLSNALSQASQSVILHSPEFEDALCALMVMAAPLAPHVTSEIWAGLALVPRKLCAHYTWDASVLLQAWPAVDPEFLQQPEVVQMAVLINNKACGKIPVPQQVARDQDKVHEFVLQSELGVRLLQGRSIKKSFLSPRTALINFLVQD

[9] = Clearance in CD-1 mouse at 5 mg/kg, iv after 24 hrs by LC-MS/MS analysis; assay type: ADME, organism-based; details: in vivo
[10] = target: T3, Leucine--tRNA ligase, cytoplasmic (Homo sapiens, UniProt Q9P2J5); assay: Inhibition of cytoplasmic LeuRS in human HepG2 cells assessed as reduction in protein synthesis preincubated for 48 hrs followed by L-[14C]leucine addition measured after 3 hrs by liquid scintillation counting analysis; assay type: cell-based
In short: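 HepG2 cells in DMEM/10% FCS, 3000 cells/well, exposed to compound dilutions (0.5% DMSO final) for 48 h at 37 °C. Medium then replaced with fresh medium containing 0.5 μCi L-[14C]leucine and the same compound levels for 3 h. Cells trypsinised, precipitated in ice-cold 20% TCA, filtered, washed, scintillation counted; curve-fit EC50; mean of at least duplicates.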

[11] = Cmax in CD-1 mouse at 5 mg/kg administered via oral gavage after 24 hrs by LC-MS/MS analysis; assay type: ADME, organism-based; design: dose 5 mg/kg, route oral; details: in vivo
[12] = target: T3, Leucine--tRNA ligase, cytoplasmic; assay: Inhibition of human N-terminal 6His-tagged cytoplasmic LeuRS expressed in Escherichia coli BL21(DE3) assessed as […] after 20 mins by liquid scintillation counting analysis
[13] = tested on: Mycobacterium tuberculosis; assay: Antimicrobial activity against Mycobacterium tuberculosis H37Rv infected in C57BL/6J mouse assessed as 2 log reduction in bacterial load in lungs administered qd for 8 consecutive days starting on day 1 post infection measured 24 hrs post last dose; assay type: functional
[14] = Half life in CD-1 mouse at 5 mg/kg, iv after 24 hrs by LC-MS/MS analysis; assay type: ADME, organism-based; details: in vivo
[15] = AUC (0 to 24 hrs) in CD-1 mouse at 5 mg/kg administered via oral gavage by LC-MS/MS analysis; assay type: ADME, organism-based; design: time < 24 hr, dose 5 mg/kg, route oral; details: in vivo
[16] = tested on: Mycobacterium tuberculosis; assay: Antimicrobial activity against Mycobacterium tuberculosis H37Rv; assay type: functional
[17] = tested on: Mus musculus; assay: Dose normalized AUC (0 to infinity) in CD-1 mouse at 5 mg/kg, iv after 24 hrs by LC-MS/MS analysis; assay type: ADME, organism-based; details: in vivo
[18] = Tmax in CD-1 mouse at 5 mg/kg administered via oral gavage after 24 hrs by LC-MS/MS analysis; assay type: ADME, organism-based; details: in vivo
[19] = tested on: Mus musculus; assay: Dose normalized AUC (0 to 24 hrs) in CD-1 mouse at 5 mg/kg administered via oral gavage by LC-MS/MS analysis; assay type: ADME, organism-based; details: in vivo
[20] = tested on: Mus musculus; assay: Dose normalized AUC (0 to infinity) in C57BL/6 mouse at 30 mg/kg, iv administered as single dose measured up to 24 hrs by LC-MS/MS analysis; assay type: ADME, organism-based; details: in vivo
[21] = tested on: Mus musculus; assay: Dose normalized AUC (0 to 24 hrs) in C57BL/6 mouse at 30 mg/kg administered as single dose via oral gavage by LC-MS/MS analysis; assay type: ADME, organism-based; details: in vivo
[22] = Oral bioavailability in C57BL/6 mouse at 30 mg/kg administered as single dose via gavage measured up to 24 hrs by LC-MS/MS analysis; assay type: ADME, organism-based; details: in vivo
[23] = Half life in C57BL/6 mouse at 30 mg/kg, iv administered as single dose measured up to 24 hrs by LC-MS/MS analysis; assay type: ADME, organism-based; details: in vivo
[24] = AUC (0 to infinity) in C57BL/6 mouse at 30 mg/kg, iv administered as single dose measured up to 24 hrs by LC-MS/MS analysis; assay type: ADME, organism-based; design: dose 30 mg/kg, time infinity, route intravenous; details: in vivo
[25] = AUC (0 to 24 hrs) in C57BL/6 mouse at 30 mg/kg administered as single dose via oral gavage by LC-MS/MS analysis; assay type: ADME, organism-based; design: time < 24 hr, dose 30 mg/kg, route oral; details: in vivo
[26] = Cmax in C57BL/6 mouse at 30 mg/kg administered as single dose via oral gavage measured up to 24 hrs by LC-MS/MS analysis; assay type: ADME, organism-based; design: dose 30 mg/kg, route oral; details: in vivo
[27] = Volume of distribution at steady state in C57BL/6 mouse at 30 mg/kg, iv administered as single dose measured up to 24 hrs by LC-MS/MS analysis; assay type: ADME, organism-based; details: in vivo, read-out: Vdss
In short: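 C57BL/6 female mice (18−20 g) got one intravenous dose in saline. Whole blood (15 μL) was taken by lateral tail-vein puncture from each of 3 mice at 5, 15 and 30 min and at 1, 2, 4, 8 and 24 h postdose, and drug concentrations were measured in peripheral blood.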

[28] = Clearance in C57BL/6 mouse at 30 mg/kg, iv administered as single dose measured up to 24 hrs by LC-MS/MS analysis; assay type: ADME, organism-based; details: in vivo
[29] = Tmax in C57BL/6 mouse at 30 mg/kg administered as single dose via oral gavage measured up to 24 hrs by LC-MS/MS analysis; assay type: ADME, organism-based; details: in vivo
In short: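 C57BL/6 female mice (18−20 g) got one oral gavage dose of 30 mg/kg in 1% methylcellulose. Peripheral whole blood was sampled from 15 min to 24 h postdose, n = 3 mice per time point, and drug concentrations were measured in blood.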

T3 sequence (Q9P2J5 whole entry): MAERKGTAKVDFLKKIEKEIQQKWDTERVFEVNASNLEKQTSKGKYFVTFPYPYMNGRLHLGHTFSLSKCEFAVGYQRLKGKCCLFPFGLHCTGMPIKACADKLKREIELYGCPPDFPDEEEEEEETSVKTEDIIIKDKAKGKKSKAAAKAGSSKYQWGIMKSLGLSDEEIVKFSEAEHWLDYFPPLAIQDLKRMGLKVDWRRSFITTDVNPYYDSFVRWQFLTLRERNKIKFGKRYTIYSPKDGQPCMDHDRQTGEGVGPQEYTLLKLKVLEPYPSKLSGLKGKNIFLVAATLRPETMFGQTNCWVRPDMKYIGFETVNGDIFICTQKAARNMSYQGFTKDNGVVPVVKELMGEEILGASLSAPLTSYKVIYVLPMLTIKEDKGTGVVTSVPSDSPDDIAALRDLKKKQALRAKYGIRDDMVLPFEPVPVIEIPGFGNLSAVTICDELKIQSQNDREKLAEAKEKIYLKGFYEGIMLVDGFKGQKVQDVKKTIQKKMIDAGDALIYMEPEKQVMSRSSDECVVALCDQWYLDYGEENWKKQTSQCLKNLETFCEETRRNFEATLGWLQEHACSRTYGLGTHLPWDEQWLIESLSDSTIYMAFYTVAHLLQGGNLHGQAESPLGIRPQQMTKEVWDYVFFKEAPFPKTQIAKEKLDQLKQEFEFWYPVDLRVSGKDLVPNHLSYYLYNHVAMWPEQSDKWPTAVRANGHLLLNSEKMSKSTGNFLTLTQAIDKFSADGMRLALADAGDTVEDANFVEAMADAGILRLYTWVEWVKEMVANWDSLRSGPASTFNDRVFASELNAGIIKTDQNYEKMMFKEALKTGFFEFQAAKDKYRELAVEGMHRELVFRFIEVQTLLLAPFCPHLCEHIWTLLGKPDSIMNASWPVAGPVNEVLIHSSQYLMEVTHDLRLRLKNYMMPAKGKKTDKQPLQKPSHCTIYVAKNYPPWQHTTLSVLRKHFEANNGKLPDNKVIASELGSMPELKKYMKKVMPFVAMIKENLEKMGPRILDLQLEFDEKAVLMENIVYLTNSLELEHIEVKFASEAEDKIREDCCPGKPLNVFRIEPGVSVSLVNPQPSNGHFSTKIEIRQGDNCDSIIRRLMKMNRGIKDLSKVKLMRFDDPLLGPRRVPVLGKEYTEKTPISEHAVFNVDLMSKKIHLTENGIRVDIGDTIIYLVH

CC(=O)NC[C@H]1CN(c2ccc(N3CCOCC3)c(F)c2)C(=O)O1 [LINEZOLID]
Activity [1]: 3.9 log10CFU

COc1ccc(Br)c2c1B(O)O[C@@H]2CN.Cl
selectivity ratio [2]: 970
IC50 [3]: 0.074 µM
Vd [4]: 2.5 L/kg
EC50 [5]: 74.5 µM
AUC(0-inf) [6]: 5840 ng·h/mL
bioavailability [7]: 72%
IC50 [8]: > 300 µM
clearance [9]: 14.2 mL/min/kg
EC50 [10]: 97 µM
Cmax [11]: 980 ng/mL
IC50 [12]: > 300 µM
ED99 [13]: 3.8 mg/kg
half-life [14]: 2.4 h
AUC(0-t) at 24 h [15]: 4210 ng·h/mL
MIC [16]: 0.1 µM
AUC/dose [17]: 1.17 µg·h/mL/mg/kg
Tmax [18]: 0.25 h
AUC/dose [19]: 0.84 µg·h/mL

Cl.NC[C@H]1OB(O)c2c3c(cc(Cl)c21)OCCO3
selectivity ratio [2]: 1040
IC50 [3]: 0.046 µM
AUC/dose [20]: 2.54 µg·h/mL/mg/kg
AUC/dose [21]: 1.26 µg·h/mL
EC50 [5]: 69.5 µM
bioavailability [22]: 50%
half-life [23]: 2.9 h
AUC(0-inf) [24]: 76300 ng·h/mL
AUC(0-t) at 24 h [25]: 37700 ng·h/mL
Cmax [26]: 6210 ng/mL
EC50 [10]: 82.8 µM
IC50 [12]: 96.6 µM
ED99 [13]: 70 mg/kg
Vd [27]: 1.5 L/kg
MIC [16]: 0.08 µM
clearance [28]: 6.6 mL/min/kg
Tmax [29]: 1 h
